Measurements taken from PMC2978023 (Journal of immunology (Baltimore, Md. : 1950), 2008).
“And” between values parts separate entries of the source, which are not always exact repeats. Equal entries are not always repeated.

How the values were obtained:
caspase-3 [1] = assay: Caspase-3 cleavage in K562 cell lysates, Western blot; format: cell-based, human; settings: K562 αMβ2 transfectants, 24 h, 37 °C; proteins 1 μM, peptides 100 μM
caspase-3 [2] = assay: Caspase-3 cleavage in PMN lysates, Western blot; format: cell-based, human; settings: PMN lysate, 16 h; proteins 1 μM, peptides 100 μM; six donors
αMβ2 = αMβ2 clustering on PMNs, fluorescence microscopy; format: cell-based, human; settings: 4 h, 37 °C; proteins 1 μM, peptides 100 μM; anti-αM OKMI staining; four donors
How it was run: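 Human PMNs were exposed to ligands (proteins 1 μM, peptides 100 μM) for 4 h at 37°C, or to 1 μM Plg together with clustering inhibitors at the final concentrations used in apoptosis assays. Cells were fixed in 4% paraformaldehyde and stained with anti-αM mAb OKMI plus Alexa 488 goat anti-mouse IgG. They were cytospun, mounted and imaged by fluorescence microscopy (×40/0.7 NA); PMNs came from four donors.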

apoptotic PMNs = assay: Competition with annexin V-FITC binding to apoptotic PMNs; format: cell-based, human; settings: 0–10 μM, data not shown
αM subunit on K562 cells = assay: Soluble ligand binding to K562 cells expressing αM, FACS; set-up: species or system human; settings: 40 min, 37 °C
How it was run: (§1)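 Transiently transfected K562 cells were incubated with soluble Alexa 488-labelled Plg or Ang(1–4) for 40 min at 37°C in HBSS containing 1 mM CaCl₂ and 1 mM MgCl₂. Cells were washed twice and bound ligand was quantified by FACS; three independent experiments. For inhibition, cells were pretreated for 20 min at 37°C with function-blocking anti-αM or anti-β2 mAbs (20 μg/ml) or NIF (20 nM).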

[3] = test system: mock-transfected K562 cells; assay: Apoptosis of mock-transfected K562 cells, annexin V, FACS; format: cell-based, human; settings: 16 h, 37 °C; proteins 1 μM, peptides 100 μM; no ligand 81 ± 8; mean ± SEM, n = 5
Akt [4] = assay: Akt phosphorylation in transfected K562 cells, Western blot; format: cell-based, human; settings: 37 °C
How it was run: (§2)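 Transiently transfected K562 cells (αM, β2, αMβ2 or mock) were exposed to ligands for 30 min at 37°C and lysed in ice-cold buffer. Equal protein was run on SDS-PAGE and blotted with the PathScan Multiplex Western Cocktail I, then reprobed for total ERK1/2; blots shown are representative of three experiments.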

Bax [5] = assay: Bax cleavage in PMN lysates, Western blot; format: cell-based, human; settings: PMN lysate, 16 h; proteins 1 μM, peptides 100 μM; six donors
αMβ2 on K562 cells = assay: Soluble ligand binding to K562 cells expressing αMβ2, FACS; set-up: species or system human; settings: 40 min, 37 °C
How it was run: as §1

[6] = target: recombinant purified β2 subunit (Homo sapiens, UniProt P05107); assay: Solid-phase binding to purified β2 subunit; settings: solid-phase binding, αM versus β2
How it was run: (§3)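 Purified recombinant αMβ2, αM or β2 (from HEK293 lines) was coated overnight at 4°C in TBS with 10 mM n-octyl-β-D-glucopyranoside and postcoated with 0.5% PVP for 1 h at 37°C. Biotinylated Plg or Ang(1–4) (0–10 μM) was bound for 2 h at 37°C in the same buffer plus 1 mM CaCl₂/MgCl₂. Binding was detected with alkaline phosphatase–avidin and pNPP at A405. Kd came from a one-site binding fit.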

caspase-8 [7] = assay: Caspase-8 cleavage in K562 cell lysates, Western blot; format: cell-based, human; settings: K562 αMβ2 transfectants, 24 h, 37 °C; proteins 1 μM, peptides 100 μM
Akt [8] = assay: Akt phosphorylation in PMNs, Western blot; format: cell-based, human; settings: PMN stimulated with 1 nM PMA, 30 min, 37 °C; proteins 1 μM, peptides 100 μM
How it was run: (§4)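 Human PMNs stimulated with 1 nM PMA were incubated with ligands for 30 min at 37°C in HBSS with 1 mM CaCl₂, 1 mM MgCl₂, 0.1% BSA, pH 7.4. Cells were lysed in ice-cold Tris/EDTA/detergent buffer with phosphatase and protease inhibitors. Equal protein was immunoblotted for phospho- and total Akt or ERK1/2, with actin. Inhibition arm: 20 min pretreatment at 37°C with 10 μM Akt inhibitor, 50 μM PD98059, 50 nM NIF, or F(ab′)₂ anti-αM or anti-MHC-1 (20 μg/ml), then 1 μM Plg.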

caspase-8 [9] = assay: Caspase-8 cleavage in PMN lysates, Western blot; format: cell-based, human; settings: PMN lysate, 16 h; proteins 1 μM, peptides 100 μM; six donors
β2 subunit on K562 cells = assay: Soluble ligand binding to K562 cells expressing β2, FACS; set-up: species or system human; settings: 40 min, 37 °C
How it was run: as §1

ERK1/2 [10] = assay: ERK1/2 phosphorylation in PMNs, Western blot; format: cell-based, human; settings: PMN stimulated with 1 nM PMA, 30 min, 37 °C; proteins 1 μM, peptides 100 μM
How it was run: as §4

[11] = test system: αM^(Ile316→Gly)β2 on K562 cells; assay: Adhesion of K562 cells expressing αM^; format: cell-based, human; settings: K562 αM^(Ile316→Gly)β2, data not shown
[12] = target: recombinant purified integrin αMβ2 (Homo sapiens, UniProt P05107+P11215); assay: Solid-phase binding to purified αMβ2; settings: higher for Plg than for Ang(1–4)
How it was run: as §3

Bax [13] = assay: Bax cleavage in K562 cell lysates, Western blot; format: cell-based, human; settings: K562 αMβ2 transfectants, 24 h, 37 °C; proteins 1 μM, peptides 100 μM
ERK1/2 [14] = assay: ERK1/2 phosphorylation in transfected K562 cells, Western blot; format: cell-based, human; settings: 37 °C
How it was run: as §2

human PMNs = settings: Plg 1 μM, 16 h, 37 °C; media alone 90 ± 21; mean ± SEM, n = 6

Chain of recombinant purified β2 subunit (P05107 23-769): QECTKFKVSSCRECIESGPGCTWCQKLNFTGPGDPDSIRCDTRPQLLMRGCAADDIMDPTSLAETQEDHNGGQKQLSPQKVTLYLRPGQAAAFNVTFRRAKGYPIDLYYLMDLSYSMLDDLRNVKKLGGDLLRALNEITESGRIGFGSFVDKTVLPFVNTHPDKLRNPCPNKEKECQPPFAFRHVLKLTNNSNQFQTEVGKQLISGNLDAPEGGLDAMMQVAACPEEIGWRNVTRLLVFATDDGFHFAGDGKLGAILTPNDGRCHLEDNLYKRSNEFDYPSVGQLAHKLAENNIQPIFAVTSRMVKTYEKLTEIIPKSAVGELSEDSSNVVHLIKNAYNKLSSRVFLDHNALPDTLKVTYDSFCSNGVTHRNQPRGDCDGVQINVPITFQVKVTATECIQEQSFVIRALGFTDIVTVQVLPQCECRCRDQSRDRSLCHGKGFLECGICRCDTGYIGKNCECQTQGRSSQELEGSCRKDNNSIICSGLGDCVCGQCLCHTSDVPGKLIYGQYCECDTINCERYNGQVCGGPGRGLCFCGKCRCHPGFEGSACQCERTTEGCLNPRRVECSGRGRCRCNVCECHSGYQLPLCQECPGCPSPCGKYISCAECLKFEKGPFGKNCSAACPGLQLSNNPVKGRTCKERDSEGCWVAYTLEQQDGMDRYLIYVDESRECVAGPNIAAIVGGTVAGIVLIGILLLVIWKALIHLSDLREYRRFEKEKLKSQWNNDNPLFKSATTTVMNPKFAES
Chain of recombinant purified integrin αMβ2 (P05107 23-769, other chains not shown): as the sequence (P05107 23-769) above

- affinity of αMβ2 for Plg relative to Ang(1–4) [12]: ~ 10 fold
Substance: plasminogen [Plg]
- caspase-3 cleavage product, αMβ2 cells (caspase-3 [1]): not detected
- 18-kDa caspase-3 fragment (caspase-3 [2]): absent
- αMβ2 macroclusters on PMN surface (αMβ2): detected
- competition with annexin V-FITC binding (apoptotic PMNs): did not compete with annexin V-FITC binding at any concentration tested
- soluble ligand binding, αM cells (in words) (αM subunit on K562 cells): bound both ligands
- K562 early/late apoptosis (% annexin V+ cells), mock [3]: 78 ± 10%
- Akt phosphorylation, αM, β2 and mock cells (Akt [4]; K562 expressing αM or β2, or mock-transfected, 30 min): not in K562 cells expressing the individual αM or β2 subunits (Fig. 6A) or mock-transfected cells
- Akt activation, tailless and chimeric αMβ2 (Akt [4]; K562 expressing αM(1119Δ)β2, αMβ2(728Δ) or αM/αLβ2, Plg, 30 min): no Akt activation could be detected
- Akt phosphorylation, αMβ2 cells (Akt [4]; K562 expressing αMβ2, 30 min): robust Akt phosphorylation
- 22-kDa Bax fragment (Bax [5]): absent
- soluble ligand binding, αMβ2 cells (in words) (αMβ2 on K562 cells): bound both ligands
- recognition by individual integrin subunits (in words) [6]: interacted with the individual αM and β2 subunits with similar affinities
- caspase-8 cleavage product, αMβ2 cells (caspase-8 [7]): not detected
- Akt phosphorylation (Akt [8]): robust Akt phosphorylation
- caspase-8 fragment (caspase-8 [9]): absent
- soluble ligand binding, β2 cells (in words) (β2 subunit on K562 cells): bound soluble Plg
- ERK1/2 activation (ERK1/2 [10]): induced ERK1/2 activation
- adhesion to Plg versus wild type [11]: enhanced adhesion to Plg
- Bax cleavage product, αMβ2 cells (Bax [13]): not detected
- ERK1/2 activation, αM cells (ERK1/2 [14]; K562 expressing αM, 30 min): strongly induced
- ERK1/2 activation, αMβ2 cells (ERK1/2 [14]; K562 expressing αMβ2, 30 min): strongly induced
- ERK1/2 phosphorylation, mock and β2 cells (ERK1/2 [14]; K562 mock or expressing β2, 30 min): poorly induced
- PMN early/late apoptosis (% annexin V+ cells), Plg alone (human PMNs): 32 ± 10% and 32 ± 105%
